The text below walks through data of ChEMBL document CHEMBL1154808, “Synthesis, characterization and biological activities of some new benzo[b]thiophene derivatives” (2010).

Holding throughout (format): functional
Experiment [1] has as its system Staphylococcus aureus. Briefly: Antibacterial activity against Staphylococcus aureus after 16 to 18 hrs by serial dilution method. In short, it runs like this:
(§1)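 Compounds were dissolved in DMF and serially diluted. A standard drop of the prepared culture was added to each dilution, and tubes were incubated for 16–18 h at 37 °C. MIC was read as the highest dilution that stayed clear with no turbidity, determined separately for each organism. Candida albicans was tested by the same procedure.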

The test system of experiment [2] is Escherichia coli. Briefly: Antibacterial activity against Escherichia coli after 16 to 18 hrs by serial dilution method. In short, it runs like this: as §1
Experiment [3] deals with Bacillus subtilis. The experiment is described as follows: Antibacterial activity against Bacillus subtilis after 16 to 18 hrs by serial dilution method. The procedure, abridged:
as §1

Experiment [4] has as its system Pseudomonas aeruginosa. Briefly: Antibacterial activity against Pseudomonas aeruginosa after 16 to 18 hrs by serial dilution method. The procedure, abridged: as §1
Experiment [5] relates to Candida albicans. Briefly: Antifungal activity against Candida albicans after 16 to 18 hrs by serial dilution method. In short, it runs like this:
as §1

SMILES strings stand for the structures. Converted amounts (≈) assume the structure as drawn.

On to `Clc1ccccc1OCc1nnc2sc(-c3sc4ccccc4c3Cl)nn12`, for which the minimum inhibitory concentration (MIC) in experiment [1], in experiment [2], in experiment [3], in experiment [4] and in experiment [5] was 6 µg/mL (≈ 13.8 µM) in each case.
`CC1=NN(C(=O)c2sc3ccccc3c2Cl)C(=O)/C1=N/Nc1cc(Cl)ccc1Cl`: the MIC (usually the lowest concentration found to suppress growth) in experiment [1] was 12.5 µg/mL (≈ 26.8 µM); in experiment [2] it was 6 µg/mL (≈ 12.9 µM); in experiment [3] it was 6 µg/mL (≈ 12.9 µM); in experiment [4] it was 6 µg/mL (≈ 12.9 µM); in experiment [5] it was 6 µg/mL (≈ 12.9 µM).
Consider `O=C(c1sc2ccccc2c1Cl)n1nc(-c2ccc([N+](=O)[O-])s2)cc1-c1ccccc1`, for which the MIC in experiment [1] turned out to be 3 µg/mL (≈ 6.44 µM); in experiment [2] it was 3 µg/mL (≈ 6.44 µM); in experiment [3], 6 µg/mL (≈ 12.9 µM); in experiment [4], 6 µg/mL (≈ 12.9 µM); in experiment [5], 6 µg/mL (≈ 12.9 µM).
For the compound `O=C(c1sc2ccccc2c1Cl)n1nc(-c2ccc([N+](=O)[O-])s2)cc1-c1ccc(Cl)cc1`, the MIC was 3 µg/mL (≈ 6 µM) in experiment [1]; 6 µg/mL (≈ 12 µM) in experiment [2]; 6 µg/mL (≈ 12 µM) in experiment [3]; 6 µg/mL (≈ 12 µM) in experiment [4]; 3 µg/mL (≈ 6 µM) in experiment [5].
In the case of `Clc1ccccc1OCc1nnc(-c2sc3ccccc3c2Cl)o1`, the MIC in experiment [1], in experiment [2], in experiment [3], in experiment [4] and in experiment [5] was 6 µg/mL (≈ 15.9 µM) throughout.
With `Clc1ccc(OCc2nnc(-c3sc4ccccc4c3Cl)o2)c(Cl)c1`, the minimum inhibitory concentration (MIC) in experiment [1], in experiment [2], in experiment [3], in experiment [4] and in experiment [5] was 6 µg/mL (≈ 14.6 µM) throughout.
In the case of `CC1=NN(C(=O)c2sc3ccccc3c2Cl)C(=O)/C1=N/Nc1ccccc1`, the minimal inhibitory concentration (MIC) in experiment [1], in experiment [2], in experiment [3], in experiment [4] and in experiment [5] was 6 µg/mL (≈ 15.1 µM) throughout.
Take `CC1=NN(C(=O)c2sc3ccccc3c2Cl)C(=O)/C1=N/Nc1ccc(C)cc1[N+](=O)[O-]`: the MIC in experiment [1], in experiment [2], in experiment [3], in experiment [4] and in experiment [5] was 6 µg/mL (≈ 13.2 µM) in each case.
For `Cc1ccc(OCc2nnc3sc(-c4sc5ccccc5c4Cl)nn23)cc1`, the minimum inhibitory concentration (MIC) in experiment [1], in experiment [2], in experiment [3], in experiment [4] and in experiment [5] was 6 µg/mL (≈ 14.5 µM) throughout.
In the case of `CC1=NN(C(=O)c2sc3ccccc3c2Cl)C(=O)/C1=N/Nc1ccc(Cl)cc1C`, the minimum inhibitory concentration (MIC) in experiment [1], in experiment [2], in experiment [3], in experiment [4] and in experiment [5] was 6 µg/mL (≈ 13.5 µM) throughout.
In the case of `COc1ccc(-c2cc(-c3ccc(Cl)cc3)n(C(=O)c3sc4ccccc4c3Cl)n2)cc1`, the MIC in experiment [1], in experiment [2], in experiment [3], in experiment [4] and in experiment [5] was 6 µg/mL (≈ 12.5 µM) throughout.
`COc1ccc(-c2cc(-c3ccccc3)n(C(=O)c3sc4ccccc4c3Cl)n2)cc1`: the minimal inhibitory concentration (MIC) in experiment [1] stood at 6 µg/mL (≈ 13.5 µM); in experiment [2], 6 µg/mL (≈ 13.5 µM); in experiment [3] it was 6 µg/mL (≈ 13.5 µM); in experiment [4], 6 µg/mL (≈ 13.5 µM); in experiment [5], 3 µg/mL (≈ 6.74 µM).
`OC(Cn1cncn1)(Cn1cncn1)c1ccc(F)cc1F` [FLUCONAZOLE]: in experiment [5], the MIC stood at 6 µg/mL (≈ 19.6 µM).
In the case of `NC(=O)N/N=C/c1ccc([N+](=O)[O-])o1` [NITROFURAZONE], the minimum inhibitory concentration (MIC) in experiment [1] stood at 12.5 µg/mL (≈ 63.1 µM); in experiment [2] it was 6 µg/mL (≈ 30.3 µM); in experiment [3], 12.5 µg/mL (≈ 63.1 µM); in experiment [4], 12.5 µg/mL (≈ 63.1 µM).
